Test results as given in ChEMBL document CHEMBL2040844, “Anthranilic acid-based diamides derivatives incorporating aryl-isoxazoline pharmacophore as potential anticancer agents: design, synthesis and biological evaluation” (Eur J Med Chem, 2012).

Tests used:
[1] = system: NCI-H460; test: Growth inhibition of human NCI-H460 cells at 40 ug/ml after 72 hrs by MTT assay; type: functional; conditions: NCI-H460, 72 h, read-out: GI
Outline: (§1)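 Single-concentration screen at 40 µg/mL, reported as % cell growth inhibition. Cells were seeded at 2 × 10⁴ per well, grown to subconfluence, then treated for 72 h at 37 °C in humidified 5% CO₂. MTT was added for 4 h, formazan was dissolved in DMSO, and absorbance was read at 570 nm. Triplicate wells, three independent experiments; 5-FU served as positive control.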

[2] = system: HepG2; test: Cytotoxicity against human HepG2 cells after 72 hrs by MTT assay; type: functional, cell-based; conditions: for IC50: HepG2, 72 h
Outline: (§2)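 MTT assay. Cells were seeded at 2 × 10⁴ per well, grown to subconfluence, then exposed to serial dilutions of compound in test medium for 72 h at 37 °C in humidified 5% CO₂. MTT was added for 4 h, formazan was dissolved in DMSO, and absorbance was read at 570 nm. IC50 values were derived from dose-response. Triplicate wells, three independent experiments; 5-FU served as positive control.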

[3] = system: MCF7; test: Cytotoxicity against human MCF7 cells after 72 hrs by MTT assay; type: functional, cell-based; conditions: MCF7, 72 h; outline: as §2
[4] = system: BGC-823; test: Cytotoxicity against human BGC823 cells after 72 hrs by MTT assay; type: functional, cell-based; conditions: for IC50: BGC-823, 72 h; outline: as §2
[5] = system: MCF7; test: Growth inhibition of human MCF7 cells at 40 ug/ml after 72 hrs by MTT assay; type: functional; conditions: MCF7, 72 h, read-out: GI; outline: as §1
[6] = system: SGC-7901; test: Cytotoxicity against human SGC7901 cells after 72 hrs by MTT assay; type: functional, cell-based; conditions: SGC-7901, 72 h; outline: as §2
[7] = system: HepG2; test: Growth inhibition of human HepG2 cells at 40 ug/ml after 72 hrs by MTT assay; type: functional; conditions: HepG2, 72 h, read-out: GI; outline: as §1
[8] = system: BGC-823; test: Growth inhibition of human BGC823 cells at 40 ug/ml after 72 hrs by MTT assay; type: functional; conditions: BGC-823, 72 h, read-out: GI; outline: as §1
[9] = system: SGC-7901; test: Growth inhibition of human SGC7901 cells at 40 ug/ml after 72 hrs by MTT assay; type: functional; conditions: SGC-7901, 72 h, read-out: GI; outline: as §1
[10] = system: NCI-H460; test: Cytotoxicity against human NCI-H460 cells after 72 hrs by MTT assay; type: functional, cell-based; conditions: NCI-H460, 72 h; outline: as §2

Compound | inhibition of growth at 40 µg/mL [1] | IC50 [2] | IC50 [3] | IC50 [4] | inhibition of growth at 40 µg/mL [5] | IC50 [6] | inhibition of growth at 40 µg/mL [7] | inhibition of growth at 40 µg/mL [8] | inhibition of growth at 40 µg/mL [9] | IC50 [10] | Activity [2] | Activity [4]
Cc1cc(Cl)cc2c(=O)oc(C3CC(c4ccc(Cl)cc4)=NO3)nc12 (centres undefined) | 58.1% | 43.6 µM | 68.7 µM | 54.4 µM | 37.7% | 68.8 µM | 52.4% | 31.5% | 35.6% | 41.9 µM | – | –
CNC(=O)c1cc(Cl)cc(C)c1NC(=O)C1CC(c2cc(OC)c(OC)c(OC)c2)=NO1 (centres undefined) | 5.5% | 67.6 µM | > 100 µM | 54.1 µM | 26.1% | 65.5 µM | 30.6% | 34.1% | 27.3% | > 100 µM | – | –
CCN(CC)C(=O)c1cc(Cl)cc(C)c1NC(=O)C1CC(c2ccc(Cl)cc2)=NO1 (centres undefined) | 63.5% | 37.7 µM | 34.5 µM | 36.5 µM | 62.1% | 37.4 µM | 59.2% | 59.6% | 76.3% | 37.5 µM | Dose-dependent effect | Dose-dependent effect
O=c1[nH]cc(F)c(=O)[nH]1 [FLUOROURACIL] | 89.7% | 4.8 µM | 12.5 µM | 4.5 µM | 80.4% | 6.3 µM | 81.3% | 85.7% | 80.8% | 2.4 µM | – | –
Cc1cc(Cl)cc(C(=O)Nc2ccccc2)c1NC(=O)C1CC(c2ccc(F)cc2)=NO1 (centres undefined) | 0% | – | – | – | 17% | – | 5.1% | 26.4% | 11.6% | – | – | –
Cc1cc(Cl)cc(C(=O)NC2CCCCC2)c1NC(=O)C1CC(c2ccc(Cl)cc2)=NO1 (centres undefined) | 15.1% | – | – | – | 9.6% | – | 15.6% | 18.3% | 3.1% | – | – | –
CNC(=O)c1ccccc1NC(=O)C1CC(c2cc(OC)c(OC)c(OC)c2)=NO1 (centres undefined) | 0% | – | – | – | 9.1% | – | 31.4% | 20.8% | 12% | – | – | –
Cc1cc(Cl)cc(C(=O)NC(C)C)c1NC(=O)C1CC(c2ccc(Cl)cc2)=NO1 (centres undefined) | 10.3% | – | – | – | 3.9% | – | 12.3% | 38.7% | 24.2% | – | – | –
COc1cc(C2=NOC(C(=O)Nc3c(C)cc(Cl)cc3C(=O)NC3CCCCC3)C2)cc(OC)c1OC (centres undefined) | 74% | 34.8 µM | 22.4 µM | 23.3 µM | 62.7% | 36.8 µM | 64% | 69.7% | 60.2% | 24.7 µM | Dose-dependent effect | Dose-dependent effect
CNC(=O)c1cc(Cl)cc(C)c1NC(=O)C1CC(c2ccc(F)cc2)=NO1 (centres undefined) | 42.9% | > 100 µM | > 100 µM | > 100 µM | 40.8% | > 100 µM | 26.7% | 14.6% | 12.8% | 50.3 µM | – | –
CC(C)NC(=O)c1ccccc1NC(=O)C1CC(c2ccc(Cl)cc2)=NO1 (centres undefined) | 0% | – | – | – | 0% | – | 5.5% | 14.6% | 13.6% | – | – | –
CCCNC(=O)c1cc(Cl)cc(C)c1NC(=O)C1CC(c2ccc(F)cc2)=NO1 (centres undefined) | 20% | > 100 µM | > 100 µM | > 100 µM | 33% | > 100 µM | 29.1% | 23.5% | 30.5% | > 100 µM | – | –
CNC(=O)c1cc(Cl)cc(C)c1NC(=O)C1CC(c2ccc(Cl)cc2)=NO1 (centres undefined) | 0% | > 100 µM | > 100 µM | > 100 µM | 22.6% | > 100 µM | 18.7% | 13.2% | 24.6% | > 100 µM | – | –
